The source made the active and inactive calls. No cut-off for these calls is given here.
Tests used:
[1] = test system: Plasmodium falciparum; assay: Reversible inhibition of Plasmodium falciparum C-terminal His6-tagged M17 aminopeptidase (85 to 605 residues) expressed in Escherichia coli BL21(DE3) assessed as enzyme activity recovery at 150 uM preincubated followed by compound washout for 5 hrs and subsequent L-leucine-7-amido-4-methylcoumarin substrate addition by fluorescence assay
Method in brief: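 Pf-M17 (20 μM) was incubated overnight at 4 °C with 150 μM compound, 150 μM bestatin, 2 mM EDTA, or buffer (50 mM HEPES pH 8, 300 mM NaCl). It was then washed by repeated 10-fold concentration/dilution for up to 7 h, incubated 10 min in 1 mM MnCl2, 100 mM Tris pH 8.0, given 25 μM Leu-AMC (final), and fluorescence followed for 30 min.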

[2] = Cytotoxicity against HEK293 cells after 72 hrs by resazurin dye based assay; assay type: cell-based; settings: human
Method in brief: (§1)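 HEK293 cells kept in DMEM with 10% FBS. Exposed to compounds for 72 h at 37 °C, 5% CO2, using the same dilution scheme as the parasite assay (top 40 μM). Medium then replaced with 44 μM resazurin, and fluorescence (530/595 nm) read after 5–6 h.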

[3] = Growth inhibition of HEK293 cells at 10 uM after 72 hrs by resazurin dye based assay relative to control; assay type: cell-based; settings: human, read-out: GI; method in brief: as §1
[4] = Growth inhibition of HEK293 cells at 40 uM after 72 hrs by resazurin dye based assay relative to control; assay type: cell-based; settings: human, read-out: GI; method in brief: as §1
[5] = test system: Plasmodium falciparum; settings: 2 mM
[6] = Inhibition of Plasmodium falciparum C-terminal His6-tagged M1 aminopeptidase (195 to 1085 residues) expressed in Escherichia coli BL21(DE3) preincubated for 20 mins followed by L-leucine-7-amido-4-methylcoumarin addition by Morrison equation analysis
Method in brief: (§2)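 Recombinant enzymes (Ni-NTA then size exclusion) were preincubated 20 min with inhibitor in 100 mM Tris-HCl pH 8.0, with 2 mM CoCl2 for Pf-M17 and 1 mM for Pv-M17. Leu-AMC substrate: 20 μM (Pf-M1), 40 μM (Pv-M1), 10 μM (both M17). Read at 37 °C, 355/460 nm, to steady-state velocity. Ki from a Morrison tight-binding fit; biological triplicate from three protein preparations.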

[7] = Inhibition of Plasmodium vivax C-terminal His6-tagged M1 aminopeptidase (195 to 1097 residues) expressed in Escherichia coli BL21(DE3) preincubated for 20 mins followed by L-leucine-7-amido-4-methylcoumarin addition by Morrison equation analysis; method in brief: as §2
[8] = Inhibition of Plasmodium falciparum C-terminal His6-tagged M17 aminopeptidase (85 to 605 residues) expressed in Escherichia coli BL21(DE3) preincubated for 20 mins followed by L-leucine-7-amido-4-methylcoumarin addition by Morrison equation analysis; method in brief: as §2
[9] = Inhibition of Plasmodium vivax C-terminal His6-tagged M17 aminopeptidase (203 to 621 residues) expressed in Escherichia coli BL21(DE3) preincubated for 20 mins followed by L-leucine-7-amido-4-methylcoumarin addition by Morrison equation analysis; method in brief: as §2
[10] = Selectivity ratio of Ki for Plasmodium falciparum C-terminal His6-tagged M1 aminopeptidase (195 to 1085 residues) expressed in Escherichia coli BL21(DE3) to Ki for Plasmodium vivax C-terminal His6-tagged M1 aminopeptidase (195 to 1097 residues) expressed in Escherichia coli BL21(DE3)
[11] = test system: Plasmodium falciparum; assay: Antimalarial activity against Plasmodium falciparum 3D7 after 72 hrs by DAPI staining-based confocal imaging analysis; assay type: functional, organism-based; settings: 3D7, 72 h
Method in brief: (§3)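 Exposed to a 16-point dose series (40 μM to 0.4 nM final, 0.4% DMSO) for 72 h at 37 °C in 90% N2/5% CO2/5% O2. DAPI-stained and imaged confocally. Two biological replicates, each with two technical repeats.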

[12] = test system: Plasmodium falciparum; assay: Antimalarial activity against Plasmodium falciparum Dd2 after 72 hrs by DAPI staining-based confocal imaging analysis; assay type: functional, organism-based; method in brief: as §3
[13] = Selectivity index, ratio of CC50 for HEK293 cells to IC50 for Plasmodium falciparum 3D7; assay type: toxicity; settings: human, read-out: Ratio CC50/IC50
[14] = biological target: 72 kDa type IV collagenase (Homo sapiens, UniProt P08253); assay: Inhibition of MMP2 (unknown origin) preincubated for 1 hr followed by (QF)-24 substrate addition measured at 1 min time interval for 1 hr by fluorescence assay
Chain of 72 kDa type IV collagenase (P08253 whole entry): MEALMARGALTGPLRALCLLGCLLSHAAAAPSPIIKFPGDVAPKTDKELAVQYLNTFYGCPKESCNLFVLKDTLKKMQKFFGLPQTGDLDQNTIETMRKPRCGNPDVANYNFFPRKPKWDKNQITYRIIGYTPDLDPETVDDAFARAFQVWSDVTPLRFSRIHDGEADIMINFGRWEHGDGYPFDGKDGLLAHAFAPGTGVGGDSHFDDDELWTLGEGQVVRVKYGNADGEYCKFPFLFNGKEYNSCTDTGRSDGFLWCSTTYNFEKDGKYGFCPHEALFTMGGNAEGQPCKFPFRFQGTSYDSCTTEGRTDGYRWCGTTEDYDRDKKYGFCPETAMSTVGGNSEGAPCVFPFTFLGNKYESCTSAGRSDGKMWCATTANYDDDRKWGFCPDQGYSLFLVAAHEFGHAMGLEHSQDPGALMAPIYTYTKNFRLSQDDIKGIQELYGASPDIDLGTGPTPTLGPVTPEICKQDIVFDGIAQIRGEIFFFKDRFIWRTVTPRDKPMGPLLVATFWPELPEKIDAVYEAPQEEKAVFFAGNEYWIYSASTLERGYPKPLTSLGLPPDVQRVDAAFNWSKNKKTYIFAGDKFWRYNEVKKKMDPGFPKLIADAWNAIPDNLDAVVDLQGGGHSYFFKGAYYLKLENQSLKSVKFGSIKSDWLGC

[15] = biological target: Matrix metalloproteinase-9 (Homo sapiens, UniProt P14780); assay: Inhibition of MMP9 (unknown origin) preincubated for 1 hr followed by (QF)-24 substrate addition measured at 1 min time interval for 1 hr by fluorescence assay
Chain of Matrix metalloproteinase-9 (P14780 whole entry): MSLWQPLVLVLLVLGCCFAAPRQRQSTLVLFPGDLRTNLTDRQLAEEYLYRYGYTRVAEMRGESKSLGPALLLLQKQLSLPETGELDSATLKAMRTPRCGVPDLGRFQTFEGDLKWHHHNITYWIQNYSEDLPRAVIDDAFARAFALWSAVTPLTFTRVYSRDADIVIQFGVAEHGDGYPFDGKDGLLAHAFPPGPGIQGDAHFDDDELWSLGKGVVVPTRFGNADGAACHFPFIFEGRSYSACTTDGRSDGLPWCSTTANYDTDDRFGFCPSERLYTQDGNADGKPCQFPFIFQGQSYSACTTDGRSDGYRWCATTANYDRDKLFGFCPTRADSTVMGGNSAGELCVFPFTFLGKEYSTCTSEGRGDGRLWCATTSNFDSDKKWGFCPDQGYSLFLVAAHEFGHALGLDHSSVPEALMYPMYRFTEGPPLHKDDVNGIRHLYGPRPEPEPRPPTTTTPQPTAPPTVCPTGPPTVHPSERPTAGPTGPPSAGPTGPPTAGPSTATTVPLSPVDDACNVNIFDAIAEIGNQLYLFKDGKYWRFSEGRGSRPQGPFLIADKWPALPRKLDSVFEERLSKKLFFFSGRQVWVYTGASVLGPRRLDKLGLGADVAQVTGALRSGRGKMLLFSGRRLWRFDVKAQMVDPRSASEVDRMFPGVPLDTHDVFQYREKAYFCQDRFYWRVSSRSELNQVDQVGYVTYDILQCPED

[16] = biological target: Neutrophil collagenase (Homo sapiens) (UniProt P22894); assay: Inhibition of MMP8 (unknown origin) preincubated for 1 hr followed by (QF)-24 substrate addition measured at 1 min time interval for 1 hr by fluorescence assay
Chain of Neutrophil collagenase (Homo sapiens) (P22894 101-467 limits assumed): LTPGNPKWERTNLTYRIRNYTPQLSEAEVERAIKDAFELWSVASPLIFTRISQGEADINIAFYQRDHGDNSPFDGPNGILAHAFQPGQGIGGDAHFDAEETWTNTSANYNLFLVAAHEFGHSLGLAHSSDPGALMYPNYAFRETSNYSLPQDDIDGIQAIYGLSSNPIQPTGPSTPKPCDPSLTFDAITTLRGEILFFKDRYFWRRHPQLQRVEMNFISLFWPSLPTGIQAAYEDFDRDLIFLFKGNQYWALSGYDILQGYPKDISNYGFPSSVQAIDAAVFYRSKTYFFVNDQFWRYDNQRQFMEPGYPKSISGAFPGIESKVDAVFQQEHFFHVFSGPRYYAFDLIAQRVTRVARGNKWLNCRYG
Method in brief: (§4)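 MMPs were activated with 1 mM 4-aminophenylmercuric acetate (50 mM HEPES, 150 mM NaCl, 5 mM CaCl2, pH 7.0, 1 h, rt). 1 μM QF24 was added at 37 °C and read at 320/405 nm every minute for 1 h. IC50 from a four-parameter Hill fit; three independent experiments.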

[17] = biological target: T1, Matrilysin (Homo sapiens) (UniProt P09237); assay: Inhibition of MMP7 (unknown origin) preincubated for 1 hr followed by (QF)-24 substrate addition measured at 1 min time interval for 1 hr by fluorescence assay; method in brief: as §4
T1 sequence (whole entry): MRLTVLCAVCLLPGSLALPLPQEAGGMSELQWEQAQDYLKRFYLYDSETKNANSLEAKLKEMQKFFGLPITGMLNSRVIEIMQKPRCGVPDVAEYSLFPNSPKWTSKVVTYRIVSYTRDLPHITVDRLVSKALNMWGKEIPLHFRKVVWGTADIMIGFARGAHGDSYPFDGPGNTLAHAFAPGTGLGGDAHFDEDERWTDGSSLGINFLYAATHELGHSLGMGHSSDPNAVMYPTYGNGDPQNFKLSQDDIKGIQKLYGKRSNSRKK

[18] = Plasmodium falciparum, Dd2, 72 h, read-out: IC50

| SMILES | Ratio Ki [10] | IC50 [11] | inhibition at 72 h, 10 µM [3] | inhibition at 72 h, 40 µM [4] | Ki [6] | Ki [7] | Ki [8] | Ki [9] | also measured |
| --- | --- | --- | --- | --- | --- | --- | --- | --- | --- |
| CC(C)C[C@H](NC(=O)[C@@H](O)[C@H](N)Cc1ccccc1)C(=O)O | – | – | – | – | – | – | – | – | inhibition [1]: Active |
| CCN(CC)CCCC(C)Nc1ccnc2cc(Cl)ccc12 (configuration not stated) [CHLOROQUINE] | – | – | 17.3% | 57% | – | – | – | – | CC50 at 72 h [2]: ≥ 20000 nM |
| O=C(O)CN(CCN(CC(=O)O)CC(=O)O)CC(=O)O | – | – | – | – | – | – | – | – | inhibition [5]: Active |
| O=C(NC(C(=O)NO)c1ccc(-c2cc(F)c(F)c(F)c2)cc1)C1CCOCC1 (configuration not stated) | 10 | – | – | – | 431 nM | 159 nM | 290 nM | 494 nM | – |
| O=C(CC1CCCC1)NC(C(=O)NO)c1ccc(-c2cc(F)c(F)c(F)c2)cc1 (configuration not stated) | 28.5 | 168 nM | 3.1% | -1% | 216 nM | 7.58 nM | 138 nM | 211 nM | IC50 [12, 18]: 125 nM |
| CC(C)(C)C(=O)NC(C(=O)NO)c1ccc(-c2cc(F)c(F)c(F)c2)cc1 (configuration not stated) | 10 | 83.1 nM | 1.1% | 80.7% | 331 nM | 14.1 nM | 147 nM | 74.8 nM | IC50 [12, 18]: 81.7 nM; CC50 at 72 h [2]: ≥ 20000 nM; selectivity ratio [13]: ≥ 241 |
| CC(C)C[C@@H](C(=O)N[C@H](C(=O)OC1CCCC1)c1ccccc1)C(O)C(=O)NO (some centres not stated) | – | – | – | – | – | – | – | – | IC50 [14]: 190 nM; IC50 [15]: 1500 nM; inhibition [16]: Active; inhibition [17]: Active |
| C[C@H]1[C@@H](O)O[C@@H]2O[C@@]3(C)CC[C@H]4[C@H](C)CC[C@@H]1[C@@]24OO3 [ARTENIMOL] | – | 0.5 nM | 31% | – | – | – | – | – | IC50 [12, 18]: 0.4 nM |
| O=C(CC1CCC1)NC(C(=O)NO)c1ccc(-c2cc(F)c(F)c(F)c2)cc1 (configuration not stated) | 62.1 | 55.4 nM | 6.3% | 5.6% | 177 nM | 2.85 nM | 306 nM | 75.6 nM | IC50 [12, 18]: 29.2 nM |
| CCc1nc(N)nc(N)c1-c1ccc(Cl)cc1 [PYRIMETHAMINE] | – | 5.1 nM | 34.4% | 53.7% | – | – | – | – | IC50 [12]: Not Active; CC50 at 72 h [2]: ≥ 20000 nM; selectivity ratio [13]: ≥ 1960 |

The next lines start with results.

| Ratio Ki [10] | IC50 [11] | SMILES | inhibition at 72 h, 10 µM [3] | inhibition at 72 h, 40 µM [4] | Ki [6] | Ki [7] | Ki [8] | Ki [9] | also measured |
| --- | --- | --- | --- | --- | --- | --- | --- | --- | --- |
| 10 | – | CC(C)C(=O)NC(C(=O)NO)c1ccc(-c2cc(F)c(F)c(F)c2)cc1 (configuration not stated) | – | – | 417 nM | 38.9 nM | 426 nM | 325 nM | – |
| 10 | – | O=C(N[C@@H](C(=O)NO)c1ccc(-c2cc(F)c(F)c(F)c2)cc1)[C@@H](F)C(F)(F)F (racemic) | – | – | 257 nM | 11.2 nM | 814 nM | 382 nM | – |
| 10 | – | O=C(NO)C(NC(=O)C(F)(F)C(F)(F)F)c1ccc(-c2cc(F)c(F)c(F)c2)cc1 (configuration not stated) | – | – | 815 nM | 90 nM | 200 nM | 97.5 nM | – |
| 10 | – | O=C(CC1CCCCC1)NC(C(=O)NO)c1ccc(-c2cc(F)c(F)c(F)c2)cc1 (configuration not stated) | – | – | 812 nM | 13.2 nM | 288 nM | 148 nM | – |

Source: ChEMBL document CHEMBL4371057, “Hydroxamic Acid Inhibitors Provide Cross-Species Inhibition of Plasmodium M1 and M17 Aminopeptidases” (J Med Chem, 2019)
